Data reported in the RNAGym collection of RNA variant scans (doi:10.1002/anie.201605470).

B1: Osa-1-4 twister ribozyme (parent)
chain: CCGCCUAACACUGCCAAUGCCGGUCCCAAGCCCGGAUAAAAGUGGAGGGGGCGG

Variants of: B1
Experiment: self-cleavage, relative activity (ratio to wild type); higher = more cleavage; co-transcriptional
In short: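 The 48 positions downstream of the cleavage site in a 54-nucleotide Oryza sativa twister ribozyme template were synthesised at 97 % wild-type base and 1 % of each other base. The template was transcribed in vitro at 37 °C for 2 h, with self-cleavage allowed during transcription. Reads with or without upstream sequence after deep sequencing marked cleavage status, and relative activity is fraction cleaved normalised to wild type.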

Row | Variant | self-cleavage
1 | CCGCCUAACACUGCCAAUGGCGGUCCCAAGCCCGGAUAAAAGUGGGGGGGGCGG [A46G C20G] | 0.04
2 | CCGCCUAACACUGCCAAUGACGGUCCCAAGCCCGGAUAAAAGUGGGGGGGGCGG [A46G C20A] | 0.09
3 | CCGCCUAACACUGCCAAUGUCGGUCCCAAGCCCGGAUAAAAGUGGGGGGGGCGG [A46G C20U] | 0.07
4 | CCGCCUUACACUGCCAAUGCCGGUCCCAAGCCCGGAUAAAAGUGGGGGGGGCGG [A46G A7U] | 0.01
5 | CCGCCUCACACUGCCAAUGCCGGUCCCAAGCCCGGAUAAAAGUGGGGGGGGCGG [A46G A7C] | 0.02
6 | CCGCCUGACACUGCCAAUGCCGGUCCCAAGCCCGGAUAAAAGUGGGGGGGGCGG [A46G A7G] | 0.05
7 | CCGCCUAACACUGCCAAUGCCGGUUCCAAGCCCGGAUAAAAGUGGGGGGGGCGG [A46G C25U] | 0.05
8 | CCGCCUAACACUGCCAAUGCCGGUACCAAGCCCGGAUAAAAGUGGGGGGGGCGG [A46G C25A] | 0.02
9 | CCGCCUAACACUGCCAAUGCCGGUGCCAAGCCCGGAUAAAAGUGGGGGGGGCGG [A46G C25G] | 0.02
10 | CCGCCUAACACUGCCAAUGCCGGUCCCAAGCCCGGAUAAAAGUGGCGGAGGCGG [A46C G49A] | 0.04
11 | CCGCCUAACACUGCCAAUGCCGGUCCCAAGCCCGGAUAAAAGUGGCGGUGGCGG [A46C G49U] | 0.04
12 | CCGCCUAACACUGCCAAUGCCGGUCCCAAGCCCGGAUAAAAGUGGCGGCGGCGG [A46C G49C] | 0.03
13 | CCGCCUAACACUGCCAAUGCCGGUCCCAAGCCGGGAUAAAAGUGGGGGGGGCGG [A46G C33G] | 0.03
14 | CCGCCUAACACUGCCAAUGCCGGUCCCAAGCCUGGAUAAAAGUGGGGGGGGCGG [A46G C33U] | 0.06
15 | CCGCCUAACACUGCCAAUGCCGGUCCCAAGCCAGGAUAAAAGUGGGGGGGGCGG [A46G C33A] | 0.04
16 | CCGCCUAACACUGCCAAUGCCGGUCCCAAGCUCGGAUAAAAGUGGGGGGGGCGG [A46G C32U] | 0.04
17 | CCGCCUAACACUGCCAAUGCCGGUCCCAAGCACGGAUAAAAGUGGGGGGGGCGG [A46G C32A] | 0.03
18 | CCGCCUAACACUGCCAAUGCCGGUCCCAAGCGCGGAUAAAAGUGGGGGGGGCGG [A46G C32G] | 0.07
19 | CCGCCUAACACUGCCAAUGCCGGUCCCAAGCCCGGAUAAAAGUGGCGGGGGCCG [A46C G53C] | 0.04
20 | CCGCCUAACACUGCCAAUGCCGGUCCCAAGCCCGGAUAAAAGUGGCGGGGGCUG [A46C G53U] | 0.08
21 | CCGCCUAACACUGCCAAUGCCGGUCCCAAGCCCGGAUAAAAGUGGCGGGGGCAG [A46C G53A] | 0.07
22 | CCGCCUAAAACUGCCAAUGCCGGUCCCAAGCCCGGAUAAAAGUGGGGGGGGCGG [A46G C9A] | 0.03
23 | CCGCCUAAGACUGCCAAUGCCGGUCCCAAGCCCGGAUAAAAGUGGGGGGGGCGG [A46G C9G] | 0.07
24 | CCGCCUAAUACUGCCAAUGCCGGUCCCAAGCCCGGAUAAAAGUGGGGGGGGCGG [A46G C9U] | 0.03

Row | Variant | self-cleavage
25 | CCGCCUAACAUUGCCAAUGCCGGUCCCAAGCCCGGAUAAAAGUGGGGGGGGCGG [A46G C11U] | 0.06
26 | CCGCCUAACAGUGCCAAUGCCGGUCCCAAGCCCGGAUAAAAGUGGGGGGGGCGG [A46G C11G] | 0.04
27 | CCGCCUAACAAUGCCAAUGCCGGUCCCAAGCCCGGAUAAAAGUGGGGGGGGCGG [A46G C11A] | 0.06
28 | CCGCCUAACACUGCCAAUGCCGGUCUCAAGCCCGGAUAAAAGUGGGGGGGGCGG [A46G C26U] | 0.04
29 | CCGCCUAACACUGCCAAUGCCGGUCGCAAGCCCGGAUAAAAGUGGGGGGGGCGG [A46G C26G] | 0.02
30 | CCGCCUAACACUGCCAAUGCCGGUCACAAGCCCGGAUAAAAGUGGGGGGGGCGG [A46G C26A] | 0.03
31 | CCGCCUAACACUGCCAAUGCCGGUCCCAAGCCCGGAUAAAAGUGGCGGGUGCGG [A46C G50U] | 0.09
32 | CCGCCUAACACUGCCAAUGCCGGUCCCAAGCCCGGAUAAAAGUGGCGGGCGCGG [A46C G50C] | 0.08
33 | CCGCCUAACACUGCCAAUGCCGGUCCCAAGCCCGGAUAAAAGUGGCGGGAGCGG [A46C G50A] | 0.1
34 | CCGCCUAACACAGCCAAUGCCGGUCCCAAGCCCGGAUAAAAGUGGCGGGGGCGG [A46C U12A] | 0.05
35 | CCGCCUAACACGGCCAAUGCCGGUCCCAAGCCCGGAUAAAAGUGGCGGGGGCGG [A46C U12G] | 0.03
36 | CCGCCUAACACCGCCAAUGCCGGUCCCAAGCCCGGAUAAAAGUGGCGGGGGCGG [A46C U12C] | 0.04
37 | CCGCCUAACACUGCCAAUGCCGGUCCCAAGCCCGGAUAAAACUGGCGGGGGCGG [A46C G42C] | 0.04
38 | CCGCCUAACACUGCCAAUGCCGGUCCCAAGCCCGGAUAAAAUUGGCGGGGGCGG [A46C G42U] | 0.02
39 | CCGCCUAACACUGCCAAUGCCGGUCCCAAGCCCGGAUAAAAAUGGCGGGGGCGG [A46C G42A] | 0.04
40 | CCGCCUAACACUGCCAAUGCCGGUCCCAAUCCCGGAUAAAAGUGGCGGGGGCGG [A46C G30U] | 0.02
41 | CCGCCUAACACUGCCAAUGCCGGUCCCAAGCCCGGAUAAAAGUGGCGGGGGCGC [A46C G54C] | 0.08
42 | CCGCCUAACACUGCCAAUGCCGGUCCCAAGCCCGGAUAAAAGUGGCGGGGGCGU [A46C G54U] | 0.19
43 | CCGCCUAACACUGCCAAUGCCGGUCCCAAGCCCGGAUAAAAGUGGCGGGGGCGA [A46C G54A] | 0.09
44 | CCGCCUAACACUGCCAAUGCCGGUCCCAAGCCCGAAUAAAAGUGGCGGGGGCGG [A46C G35A] | 0.06
45 | CCGCCUAACACUGCCAAUGCCGGUCCCAAGCCCGUAUAAAAGUGGCGGGGGCGG [A46C G35U] | 0.05
46 | CCGCCUAACACUGCCAAUGCCGGUCCCAAGCCCGCAUAAAAGUGGCGGGGGCGG [A46C G35C] | 0.04
47 | CCGCCUAACACUGCCAAUGCCGGUCCUAAGCCCGGAUAAAAGUGGGGGGGGCGG [A46G C27U] | 0.04
48 | CCGCCUAACACUGCCAAUGCCGGUCCAAAGCCCGGAUAAAAGUGGGGGGGGCGG [A46G C27A] | 0.05
